From ChEMBL document CHEMBL4376878, “Potent Thiophene Antagonists of Human Complement C3a Receptor with Anti-Inflammatory Activity” (J Med Chem, 2020) come the findings set out here.

Assay [1] addresses T1, C3a anaphylatoxin chemotactic receptor (Homo sapiens, UniProt Q16581).
T1 sequence (Q16581 whole entry): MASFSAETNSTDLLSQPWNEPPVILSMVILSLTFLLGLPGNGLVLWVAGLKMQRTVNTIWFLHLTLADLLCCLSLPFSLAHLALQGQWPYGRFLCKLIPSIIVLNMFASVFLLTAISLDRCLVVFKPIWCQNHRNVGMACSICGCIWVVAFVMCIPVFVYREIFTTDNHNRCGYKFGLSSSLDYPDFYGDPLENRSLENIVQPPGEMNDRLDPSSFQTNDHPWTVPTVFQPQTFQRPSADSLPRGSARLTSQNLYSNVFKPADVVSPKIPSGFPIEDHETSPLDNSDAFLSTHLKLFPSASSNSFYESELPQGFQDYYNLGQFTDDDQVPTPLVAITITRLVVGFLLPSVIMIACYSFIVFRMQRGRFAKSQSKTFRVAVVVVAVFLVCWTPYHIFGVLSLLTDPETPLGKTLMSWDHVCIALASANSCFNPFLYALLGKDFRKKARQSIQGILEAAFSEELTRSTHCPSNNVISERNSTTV
Briefly: Antagonist activity at C3a receptor in human MDM cells assessed as inhibition of C3a-induced intracellular calcium release preincubated for 30 mins followed by C3a addition and measured at 1 sec interval for => 200 secs by Fluo-3 AM dye-based FLIPR assay. Type of assay: functional, cell-based. The note with it: read-out: IC50. The method in brief: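 Macrophages were derived from CD14⁺ monocytes (M-CSF, 7 days) and dye-loaded with 4 μM Fluo-3 AM for 1 h at 37 °C in HBSS/probenecid/HEPES, pH 7.4. Antagonist was preincubated for 30 min at 37 °C before addition of synthetic full-length human C3a (100 nM). FLIPR fluorescence was read at ex 495/em 520 nm. Percent response was plotted against log concentration; n ≥ 3.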

Assay [2] deals with Rattus norvegicus. Briefly: Antiinflammatory activity in Wistar rat model of BR103-induced paw edema assessed as reduction in hind paw swelling at 10 mg/kg, po administered via gavage pretreated for 4 hrs followed by BR103 challenge and measured after 30 mins by digital caliper method relative to control. The assay is classed as functional, organism-based. An outline of the steps:
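Male Wistar rats given 10 mg/kg p.o. in olive oil at 0.5, 1, 2 or 4 h before i.pl. BR103 (350 μg in 100 μL 5% DMSO). Control rats received olive oil. Paw thickness and width measured by digital calipers at 0 and 0.5 h after agonist. n = 3–5 per group, one-way ANOVA.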

Active and inactive are the calls of the source. No cut-off for these calls is given here.

What is called IC50 is the midpoint of a concentration-inhibition curve. Turning to `Cc1cc(C(c2ccc(Cl)cc2)c2ccc(Cl)cc2)sc1C(=O)N[C@@H](CCCNC(=N)N)C(=O)O`, in assay [1], the IC50 is 10 nM. In addition, the outcome in assay [2] was Active.
